# Source: PubChem (several laboratories)
# In the library only some 1.4% were active in any assay of this set; here they are far more common.
# Diaph inh CS = diaphorase inhibitors and chemical oxidizers, primary screen, counter-screen for diaphorase-coupled primary assays, biochemical, uHTS, resorufin fluorescence; AID 1217, 2008; diaphorase resazurin-to-resorufin fluorescence, NADH, 16 min; bacterial (C. kluyveri) enzyme, not human; hit rate 0.69% among 190,000; inhibition, % at 20 µM;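 active means primary screen inhibition at 20 µM above a set limit, cut at about 50% in these data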;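 further: plate controls were DMSO with full reaction for no effect and wells lacking NADH for full effect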
#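 Test system: diaphorase enzyme from Clostridium kluyveri; amount: diaphorase at 0.14 U/mL in enzyme working solution; detection: fluorescence of resorufin formed from resazurin, Ex 544/Em 590 nm; times: reaction incubation of 16 min at room temperature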
# Diaph act CS = compounds boosting diaphorase resazurin reduction – biochemical, uHTS, resorufin fluorescence, counter-screen for diaphorase-coupled primary assays, primary screen; AID 1229, 2008; Diaphorase/resazurin coupled assay, 16 min; stronger effect = higher value; 1 = vehicle wells, 0 = NADH-free wells; activation factor at 20 µM; hit rate 0.005% among 190,000;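 active means diaphorase activity raised at least twofold by the compound at 20 µM; inactive means activation factor below 2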
#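 System – purified diaphorase enzyme from Clostridium kluyveri · Input – enzyme 0.07 U/mL final · Also added – final NADH 0.114 mM, resazurin 0.1 mM · Measured by – fluorescence of resorufin, 544 nm excitation, 590 nm emission · Timing – 16 min enzyme reaction, ambient temperature · Measure – resorufin increase flagging diaphorase activators or reducers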
# ATG4B inh = ATG4B protease inhibitors, primary screen, biochemical, fluorescence, uHTS | hit rate 0.51% among 340,000 | inhibition, % at 8.33 µM | Cysteine protease ATG4B (Homo sapiens), Q9Y4P1 | AID 504462, 2011 | ATG4B cleavage of LC3-PLA2, NBD-HPC fluorescence, 1 h; in the data active means inhibition above about 40%
# Fh CTSL1 inh = Fasciola hepatica cathepsin L1 inhibitors, primary screen, counter-screen for PFM18AAP inhibitor project, biochemical, QFRET, fluorogenic peptide substrate; recombinant F. hepatica cathepsin L1, Z-Leu-Arg-MCA fluorescence; inhibition, % at 5.96 µM; hit rate 0.49% among 300,000; AID 1906, 2009;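 active means inhibition above the mean of all tested compounds plus 3 SD, set per screening campaign, cut at about 17% in these data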;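 further: 0% = plate median of test compound wells and 100% = 1 µM Z-Phe-Ala-diazomethylketone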
# HKDC1 inhibitor = HKDC1 hexokinase inhibitors, primary screen, biochemical, fluorescence, uHTS; Q2TB90; recombinant HKDC1, G6PDH/diaphorase resazurin coupled fluorescence; inhibition, % at 20 µM; hit rate 0.16% among 340,000;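 active means inhibition above about 35% when tested at 20 µM, limit read from the data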;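 further: plate controls were DMSO wells with enzyme for no effect and DMSO wells lacking enzyme for full effect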
# Target sequence (Q2TB90 whole entry, looked up): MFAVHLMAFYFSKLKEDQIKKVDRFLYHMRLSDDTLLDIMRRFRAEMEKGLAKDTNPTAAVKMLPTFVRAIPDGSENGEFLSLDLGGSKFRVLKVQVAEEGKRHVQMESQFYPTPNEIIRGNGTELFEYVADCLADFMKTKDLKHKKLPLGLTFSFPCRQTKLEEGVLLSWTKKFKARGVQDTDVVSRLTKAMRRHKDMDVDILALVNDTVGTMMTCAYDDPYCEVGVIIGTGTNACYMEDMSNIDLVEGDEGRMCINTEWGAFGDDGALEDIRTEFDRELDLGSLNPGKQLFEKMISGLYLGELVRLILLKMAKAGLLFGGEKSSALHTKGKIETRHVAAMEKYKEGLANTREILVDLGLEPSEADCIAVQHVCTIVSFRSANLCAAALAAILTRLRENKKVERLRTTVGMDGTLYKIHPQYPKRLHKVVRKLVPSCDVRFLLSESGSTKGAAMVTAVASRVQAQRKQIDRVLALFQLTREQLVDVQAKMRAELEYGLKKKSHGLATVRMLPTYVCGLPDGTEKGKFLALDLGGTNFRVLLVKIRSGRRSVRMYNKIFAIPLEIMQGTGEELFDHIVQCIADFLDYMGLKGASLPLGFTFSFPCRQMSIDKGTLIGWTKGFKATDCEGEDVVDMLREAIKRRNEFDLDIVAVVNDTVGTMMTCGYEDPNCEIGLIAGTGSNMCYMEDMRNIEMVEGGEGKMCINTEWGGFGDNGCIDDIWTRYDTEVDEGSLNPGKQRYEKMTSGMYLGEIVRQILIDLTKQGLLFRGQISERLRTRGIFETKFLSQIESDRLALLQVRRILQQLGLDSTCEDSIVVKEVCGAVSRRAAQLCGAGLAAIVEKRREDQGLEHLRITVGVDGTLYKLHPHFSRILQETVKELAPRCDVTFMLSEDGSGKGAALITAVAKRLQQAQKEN
#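 test system = in-house recombinant HK5 (HKDC1) enzyme | amount = HKDC1 at 5 µg/mL | control set = DMSO-enzyme wells negative, buffer-substituted wells positive | compound = one dose of 20 µM, 1% DMSO | schedule = reaction time 90 min, room temperature, protected from light | technique = resorufin fluorescence at 613 nm | reagent = glucose with 1 mM ATP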
# * hit, by the source's call; i = inactive; . = no result given.
SMILES,Diaph inh CS,Diaph act CS,ATG4B inh,Fh CTSL1 inh,HKDC1 inhibitor
COc1ccc2c(c1)CC/C(=C\Nc1ccc3c(c1)OCO3)C2=O,81.6*,0.2,7.8,0.1,19.8
Cc1ccc(Nc2nc(=O)c3cccnc3s2)cc1,10.1,0.9,-6.2,3.3,-4.4
COC(=O)[C@@]1(Cc2ccc(F)cc2)[C@H]2c3cc(C(=O)N4CCCC4)n(CCc4ccc(O)c(O)c4)c3C[C@H]2CN1C(=O)c1ccccc1,51.8*,0.5,.,3.2,.
NC(=O)c1nsc(C(=O)N(CC(=O)NC2CCCC2)c2cccc(C(F)(F)F)c2)c1N,.,.,4.4,20.4*,-6.7
Cc1c(NC(=O)c2ccc3c(c2)C(=O)N(CC2CCCO2)C3=O)cccc1C(=O)O (stereo not given),-3.7,1,-0.8,-1.0,3.3
CC(=NNC(=S)N1CCN(c2ccccn2)CC1)c1ccccn1,.,.,12.7,.,-21.1
CC(C)[C@H](NC(=O)C1(c2ccccc2)CCN(C(=O)OC(C)(C)C)CC1)C(=O)O,8.0,0.9,3.4,26.6*,-6.5
CC(C(=O)N1CCN(Cc2ccc3c(c2)OCO3)CC1)c1ccc([N+](=O)[O-])cc1 (stereo not given),4.0,1,-12.9,18.0*,-7.2
Cc1nc2ccccc2n1CCc1nc2c3ccccc3nc(=S)n2[nH]1,89.2*,0.1,4.9,-2.8,4.4
Cc1ccc2[nH]cc(C(=O)CN3CCN(C)CC3)c2c1,19.8,0.8,10.0,7.9,-1.3
COc1ccc(NC(=O)c2ccco2)cc1NC(=O)c1ccco1,12.2,0.9,-0.2,0.6,-0.3
O=C(OCN1C(=O)C(=O)c2ccccc21)c1ccc(Cl)cc1,.,.,2.9,-3.7,5.3
O=C(Nc1cc(S(=O)(=O)N2CCOCC2)ccc1N1CCCC1)c1ccccc1C(F)(F)F,.,.,2.0,.,-4.2
CC(=O)N(/N=C1\Sc2ccccc2C1=O)c1cccc(C)c1,20.0,0.8,-1.9,87.9*,1.0
Cc1ccc(S(=O)(=O)N2CCOCC2)cc1C(=O)OCCOc1cccc(Cl)c1,.,.,-14.0,5.2,0.1
O=C1C(NS(=O)(=O)c2ccc(Br)cc2)=C(N2CCCCC2)C(=O)c2ccccc21,.,.,-0.8,-0.8,15.8
Cc1ccc2[nH]cc(C(=O)CCl)c2c1,4.7,1,9.7,60.9*,18.7
O=C(CSc1nc2scc(-c3ccco3)c2c(=O)n1-c1ccccc1)N1CCOCC1,15.6,0.8,-9.2,-1.8,7.3
O=C(c1ccc(Cl)c(S(=O)(=O)N2CCCC2)c1)N1CCN(c2ccccc2)CC1,3.3,1,-7.4,34.7*,-6.4
CCN(c1ccccc1)S(=O)(=O)c1ccc(OC)c(NC(=O)c2ccc(=O)[nH]c2)c1,.,.,0.6,.,-0.5
COc1ccc(COC(=O)c2cccc(S(=O)(=O)N3CCN(C(C)=O)CC3)c2)cc1,.,.,-6.8,11.8,1.1
CC1CCN(CCCNC(=O)C2CCN(S(=O)(=O)N3CCC4(CC3)OCCO4)CC2)CC1,.,.,-1.0,-3.7,-3.6
C=CCNc1nc(NCc2ccccc2)c(C#N)c2c1CN(C)CC2,63.4*,0.4,-8.3,-1.9,10.5
c1ccc(-c2nnc(CSc3ccc4c(c3)OCCO4)o2)cc1,58.8*,0.4,3.1,-0.9,18.4
Cc1cc(C(=O)CSc2nnc(N)s2)c(C)n1CCc1ccc(Cl)cc1,7.6,0.9,-12.3,2.4,4.8
SMILES,Diaph inh CS,Diaph act CS,ATG4B inh,Fh CTSL1 inh,HKDC1 inhibitor
CSCCC(NC(=O)c1ccccc1Br)C(=O)NCC(c1ccco1)N1CCCCC1 (stereo not given),.,.,-0.9,20.9*,1.7
CCn1cc(C(=O)N[C@@H](CCSC)C(=O)NCCCN2CCOCC2)c(=O)c2cc3c(cc21)OCO3,.,.,-1.0,-3.1,9.5
N#C/C(=C\c1ccc(O)c(Br)c1)C(=O)NCc1ccccc1,18.3,0.8,-6.0,22.5*,9.5
Cc1oc(=O)c(NC(=O)c2cccc(Cl)c2)cc1C(=O)c1ccccc1,-5.5,1.1,8.7,55.0*,3.9
O=C(CCl)Nc1c(C(=O)Nc2ccc3c(c2)OCCO3)oc2ccccc12,.,.,-10.0,58.2*,9.3
CSCc1ccc(C(=O)NC(C)c2ccc(-n3ccnc3)cc2)cc1 (stereo not given),.,.,-5.8,.,2.1
Nc1nnc(SCC(=O)Nc2cccnc2Cl)s1,.,.,-0.8,0.6,1.0
Cc1ccc(-c2n[nH]c(=S)n2/N=C/C=C/c2ccccc2[N+](=O)[O-])cc1,55.4*,0.4,1.4,3.9,1.5
NC(=S)N/N=C/c1ccc2cccc(OCc3ccccc3)c2n1,.,.,-3.7,18.4*,12.2
O=S(=O)(O)c1cc(O)c2c(O)c(N=Nc3cc(Cl)ccc3O)c(S(=O)(=O)O)cc2c1,.,.,6.3,1.9,0.9
CC1CCCC(NC(=O)CCS(=O)(=O)c2cc3c(cc2Cl)NC(=O)CO3)C1C (stereo not given),.,.,-0.1,-3.5,-3.8
COc1ccc2oc(=N)c(C(=O)Nc3ccccc3Cl)cc2c1,.,.,4.7,20.0*,-6.9
O=C(c1cc2c(=O)n3ccccc3nc2s1)N1CCc2ccccc2C1,57.4*,0.4,.,4.3,.
CCOC(=O)C(C(=O)OCC)N(C#N)c1nc(OC)nc(N(C)C)n1,5.1,0.9,-7.5,76.8*,-5.9
Cc1c2cc(O)c(=O)cc-2oc2cc(O)c(O)cc12,80.5*,0.2,i,-14.8,28.9
Cc1ccc(-n2cc(CN3CCNC(=O)CC3)c(-c3ccc(F)cc3)n2)cc1,.,.,3.0,-4.4,14.2
COc1ccc(C2=NN(C(N)=S)C(c3ccco3)C2)cc1 (stereo not given),19.7,0.8,-12.0,62.5*,-1.0
COc1ccc(NC(=S)Nc2ccc3snnc3c2)cc1,23.1,0.8,-1.6,-2.0,14.8
O=C(Nc1cc(Br)c(O)c(Br)c1)c1cccc(NC(=O)c2ccco2)c1,.,.,-10.4,-1.3,-0.4
O=C(CCN1CCN(c2ccccc2)CC1)N/N=C/c1ccc(O)c(O)c1O,64.1*,0.4,-0.6,.,19.3
Brc1cccc(-c2cnco2)c1,3.4,1,-25.1,18.3*,-5.4
Cc1c(C)n2c(SCC(=O)N3CCN(c4ccccc4)CC3)nnc2[nH]c1=O,.,.,-7.5,-4.8,-5.1
O=C1NCCCC2c3cc(O)c4ccccc4c3OC12N1CCCCC1 (stereo not given),46.2,0.5,.,28.8*,.
CCC(CC)CN1CCN=C1Nc1ccccc1,.,.,-0.6,-0.8,-0.6
Oc1ccc(CNc2ccccc2F)c2cccnc12,88.9*,0.1,-2.2,-4.1,-19.7
NC(=O)c1ccc(-n2nnnc2Oc2ccc(Br)cc2)cc1,-6.8,1.1,-0.9,-11.0,-1.8
COC(=O)CS(=O)(=O)c1nnc([C@H](Cc2ccccc2)NC(=O)OC(C)(C)C)o1,9.9,0.9,-3.6,24.0*,3.0
